From ChEMBL document CHEMBL6074625, “Thiazolidine-2,4-dione hybrids as dual alpha-amylase and alpha-glucosidase inhibitors: design, synthesis, in vitro and in vivo anti-diabetic evaluation” (RSC Med Chem, 2024) come the findings set out here.

The source made the active and inactive calls. The rule behind the calls is not given here.

Experiment [1] is filed under the species Rattus norvegicus. Kind of experiment: Anti-diabetic activity against STZ-induced diabetic Wistar rat model assessed as alteration in kidney morphology […] by H and E staining based analysis. It is filed as functional, organism-based. The essentials: (§1)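 Pancreas, liver and kidney from STZ-diabetic rats treated as in the in vivo schedule. Sections stained with haematoxylin and eosin and examined by light microscopy at 40× (50 μm scale bar). Islet boundaries, β-cells, central vein, sinusoids, trabeculae, and tubular necrosis or swelling were scored.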

Experiment [2] concerns Rattus norvegicus. Description: Antidiabetic activity against STZ-induced oxidative stress in Wistar rats model assessed as increase GSH serum level at 10 mg/kg, po administered for 21 days measured on day 35 by absorbance based UV-spectroscopic analysis. It is filed as functional, organism-based. Particulars: time 35.0 day. The essentials:
(§2)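 STZ-diabetic Wistar rats in six groups (normal, vehicle 0.5% CMC oral, STZ, STZ + test compounds, STZ + pioglitazone); oral treatment started day 14 after STZ on day 1. Markers measured in serum, pancreatic homogenate or whole blood, as named in each line. Groups compared by one-way ANOVA.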

Experiment [3] is filed under the species Rattus norvegicus. Kind of experiment: Anti-diabetic activity against STZ-induced diabetic Wistar rat model assessed as increase increase in number of monocytes level. Format: functional, organism-based. The essentials:
as §2

The test system of experiment [4] is Rattus norvegicus. Description: Anti-diabetic activity against STZ-induced diabetic Wistar rat model assessed as decrease in dilatation of central vein at 10 mg/kg, po by H and E staining based analysis.
Experiment [5] has as its system Rattus norvegicus. Description: Antidiabetic activity against streptozotocin-induced Wistar rat assessed as increase in serum amylase level at 10 mg/kg, po administered for 21 days measured on day 35 by ELISA analysis. Format: functional, organism-based. To be noted: time 35.0 day. The method in brief: as §2
In general terms: ELISA stands for enzyme-linked immunosorbent assay.

In experiment [6] the test system is Rattus norvegicus. Kind of experiment: Antidiabetic activity against streptozotocin-induced Wistar rat assessed as change in uric acid level at 10 mg/kg, po administered for 21 days measured on day 35. Format: functional, organism-based. To be noted: time 35.0 day. The essentials:
as §2

The species entered for experiment [7] is Rattus norvegicus. Kind of experiment: Anti-diabetic activity against STZ-induced diabetic Wistar rat model assessed as increase increase in number of white blood cell count level. It is filed as functional, organism-based. The method in brief:
as §2

The species entered for experiment [8] is Rattus norvegicus. Description: Anti-diabetic activity against STZ-induced diabetic Wistar rat model assessed as increase increase in number of total red blood cell count level. It is filed as functional, organism-based. The essentials: as §2
The test system of experiment [9] is PANC-1. Kind of experiment: Inhibition of high glucose induced alpha-amylase expressed in human PANC-1 cells assessed as decrease alpha-glucosidase level by measuring minimum fractional index incubated for 23 hrs and measured after 24 hrs by flow cytometric analysis. Format: functional, cell-based. Background: In flow cytometry, cells or beads pass a laser one at a time.

In experiment [10] the test system is Rattus norvegicus. Description: Antidiabetic activity against streptozotocin-induced Wistar rat assessed as increase in PPAR-gamma level at 10 mg/kg, po administered for 21 days measured on day 35 by ELISA analysis. Format: functional, organism-based. Particulars: time 35.0 day. The method in brief: as §2
Experiment [11] has as its system Rattus norvegicus. Description: Antioxidant activity in fasted STZ-induced diabetic Wistar rat model assessed as decrease in high glucose induced ROS production in pancreas by measuring minimum fractional index at 10 mg/kg, po administration for 21 days and measured on day 35. Format: functional. Particulars: time 35 day. The essentials: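 Rat pancreas mashed through a 70 μm strainer in FACS buffer. Processed by centrifugation (300 × g and 800 × g, 21 °C), 42% Percoll and 5 min RBC lysis. Cells washed, stained with DCFH-DA, and ROS read on a flow cytometer.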

The test system of experiment [12] is Rattus norvegicus. Description: Anti-diabetic activity against in streptozotocin-induced diabetic Wistar rat model assessed as reduction in blood glucose level at 10 mg/kg, po administered for 21 days measured on day 35 by tail puncture method. To be noted: time 35.0 day. It is filed as functional, organism-based. The method in brief: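 STZ given on day 1; oral treatment started day 14, with vehicle 0.5% CMC in controls. Six groups: normal, vehicle, STZ, STZ + two test compounds, STZ + pioglitazone. Blood glucose (tail puncture, glucometer) and body weight recorded on days 1, 4, 14 and 35. One-way ANOVA.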

Experiment [13] relates to Rattus norvegicus. Kind of experiment: Antidiabetic activity against STZ-induced oxidative stress in Wistar rats model assessed as reduction malondialdehyde level in pancreatic tissue at 10 mg/kg, po administered for 21 days measured on day 35. It is filed as functional, organism-based. Particulars: time 35.0 day. The essentials:
as §2

The species entered for experiment [14] is Rattus norvegicus. Kind of experiment: Anti-diabetic activity against STZ-induced diabetic Wistar rat model assessed as improvement in pancreas islet morphology […] by H and E staining based analysis. Format: functional, organism-based. The method in brief:
as §1

For experiment [15], the species on record is Rattus norvegicus. Description: Anti-diabetic activity against STZ-induced diabetic Wistar rat model assessed as reduced necrosis in pancreatic tissue […] by H and E staining based analysis. Format: functional, organism-based. The essentials:
as §1

The species named for experiment [16] is Rattus norvegicus. Kind of experiment: Anti-diabetic activity against STZ-induced diabetic Wistar rat model assessed as increase in number of trabeculae cells […] by H and E staining based analysis. Format: functional, organism-based. The essentials:
as §1

For experiment [17], the species on record is Rattus norvegicus. Description: Anti-diabetic activity against STZ-induced diabetic Wistar rat model assessed as increase beta-cells […] by H and E staining based analysis. Format: functional, organism-based. The method in brief: as §1
For experiment [18], the species on record is Rattus norvegicus. Description: Anti-diabetic activity against STZ-induced diabetic Wistar rat model assessed as clear boundaries in pancreatic islet […] by H and E staining based analysis. Format: functional, organism-based. The method in brief: as §1
Experiment [19] is filed under the species Rattus norvegicus. Description: Anti-diabetic activity against STZ-induced diabetic Wistar rat model assessed as reduced in swelling […] by H and E staining based analysis. It is filed as functional, organism-based. The method in brief: as §1

In the case of `C=CCOc1ccc(/C=C2\SC(=O)N(Cc3cccc([N+](=O)[O-])c3)C2=O)cc1OCC`, the result in experiment [1], in experiment [2], in experiment [3], in experiment [4], in experiment [6] and in experiment [7] was Active. Moreover, the result in experiment [8], in [10], in experiment [12], in [13] and in experiment [14] was Active. Also, the outcome in experiment [5] was inactive. Besides, in experiment [9], the Activity entry is “Dose-dependent-effect”. For the same compound, in experiment [11], the Activity_index is recorded as 674.

`C#CCOc1ccc(/C=C2\SC(=O)N(Cc3cccc([N+](=O)[O-])c3)C2=O)cc1OCC`: the outcome in experiment [2], in experiment [15], in [3], in experiment [6], in experiment [7] and in [8] was Active. Also, the outcome in [10], in experiment [16], in [17], in experiment [18], in [12] and in experiment [13] was Active. The outcome in experiment [19] was Active. Besides, in experiment [5], the result was inactive. Moreover, the Activity entry in experiment [9] is “Dose-dependent-effect”. In addition, the Activity_index in experiment [11] stood at 164.
